{"source": "ChEMBL document CHEMBL1240461", "about": "“Regioselective synthesis and molecular modeling study of vasorelaxant active 7,9-dioxa-1,2-diaza-spiro[4.5]dec-2-ene-6,10-diones” (Eur J Med Chem, 2010)", "note": "pIC50: −log10 of the molar value."}
{"system": "Aorta", "test": "Vasorelaxant activity in Wistar rat thoracic aortic ring assessed as inhibition of norepinephrine hydrochloride-induced contraction", "format": "functional, tissue-based", "how_it_was_run": "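Isolated thoracic aortic rings from male Wistar rats, stabilised at 2 g resting tension for 2 h. Controls used DMSO alone at matching concentrations. IC50 is the concentration giving 50% reduction of maximal norepinephrine contracture, from a best-fit line.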"}
{"smiles": "CC1(C)OC(=O)C2(C(=O)O1)C(c1ccc(Cl)cc1)C(c1ccccc1)=NN2c1ccccc1", "note": "(stereo unspecified)", "pIC50": 3.23}
{"smiles": "CC1(C)OC(=O)C2(C(=O)O1)C(c1ccc(Cl)cc1)C(c1ccccc1)=NN2c1cccc(Cl)c1", "note": "(stereo unspecified)", "pIC50": 3.35}
{"smiles": "CC1(C)OC(=O)C2(C(=O)O1)C(c1ccc(F)cc1)C(c1ccccc1)=NN2c1ccccc1", "note": "(stereo unspecified)", "pIC50": 2.83}
{"smiles": "CC1(C)OC(=O)C2(C(=O)O1)C(c1ccc(F)cc1)C(c1ccccc1)=NN2c1cccc(Cl)c1", "note": "(stereo unspecified)", "pIC50": 3.19}
{"smiles": "COc1ccc(C2C(c3ccccc3)=NN(c3ccccc3)C23C(=O)OC(C)(C)OC3=O)cc1", "note": "(stereo unspecified)", "pIC50": 3.30}
{"smiles": "COc1ccc(C2C(c3ccccc3)=NN(c3cccc(Cl)c3)C23C(=O)OC(C)(C)OC3=O)cc1", "note": "(stereo unspecified)", "pIC50": 3.49}
{"smiles": "CN(C)c1ccc(C2C(c3ccccc3)=NN(c3cccc(Cl)c3)C23C(=O)OC(C)(C)OC3=O)cc1", "note": "(stereo unspecified)", "pIC50": 3.37}
{"smiles": "CC1(C)OC(=O)C2(C(=O)O1)C(c1cccs1)C(c1ccccc1)=NN2c1ccccc1", "note": "(stereo unspecified)", "pIC50": 3.23}
{"smiles": "CC1(C)OC(=O)C2(C(=O)O1)C(c1cccs1)C(c1ccccc1)=NN2c1cccc(Cl)c1", "note": "(stereo unspecified)", "pIC50": 3.49}
{"smiles": "Cc1ccc(C2C(c3ccccc3)=NN(c3ccccc3)C23C(=O)OC(C)(C)OC3=O)o1", "note": "(stereo unspecified)", "pIC50": 3.14}
{"smiles": "Cc1ccc(C2C(c3ccccc3)=NN(c3cccc(Cl)c3)C23C(=O)OC(C)(C)OC3=O)o1", "note": "(stereo unspecified)", "pIC50": 3.14}
